Values joined by “and” are separate entries in the source; they are usually repeats but may differ in a detail not shown here. Equal entries are not always repeated.
Tested on: Fibroblast
Assay: Multiplex assay against human fibroblast
Format: toxicity, cell-based
Conditions: number of replicates 2
In short: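 Cells were classed with CellPathfinder machine-learning gating, first as Hoechst high-intensity objects or normal cells, then (normal cells) as healthy, pyknosed or fragmented nuclei, and finally (pyknosed cells) as mitotic or apoptotic. Staining of live cells at seeding used Hoechst33342, BioTracker Green Microtubule Cytoskeleton Dye, MitoTracker Red and Annexin V Alexa Fluor 680, with imaging on a CQ1 microscope at 37°C and 5% CO2 after compound addition. Tubulin, mitochondrial-mass and membrane-permeability phenotypes are per cents of healthy-nucleus cells.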

[1] = 12 h, 1 µM, compound concentration 1 uM
[2] = 12 h, 10 µM, compound concentration 10 uM
[3] = 24 h, 1 µM, compound concentration 1 uM
[4] = 24 h, 10 µM, compound concentration 10 uM
[5] = 48 h, 1 µM, compound concentration 1 uM
[6] = 48 h, 10 µM, compound concentration 10 uM

Cc1c(C(=O)Nc2ccc(N3C[C@@H](C)O[C@@H](C)C3)nc2)cccc1-c1ccc(OC(F)(F)F)cc1 [SONIDEGIB]
Population Apoptotic (%) [1]: 46% and 32% | Population Fragmented Nuclei (%) [1]: 13% and 9% | Population Healthy Nuclei (%) [1]: 64% and 70% | Population Hoechst High Intensity Objects (%) [1]: 0% | Population Membrane Permeable-Phenotype (%) [1]: 5% | Population Mitochondria Different-Phenotype (%) [1]: 0% and 1% | Population Mitotic Cells (%) [1]: 53% and 67% | Population Normal (%) [1]: 100% | Population Pyknosed Nuclei (%) [1]: 22% and 20% | Population Tubulin-Different-Phenotype (%) [1]: 16% and 10% | Total Cell Count [1]: 193 and 230 | Population Apoptotic (%) [2]: 55% and 38% | Population Fragmented Nuclei (%) [2]: 8% and 9% | Population Healthy Nuclei (%) [2]: 83% and 80% | Population Hoechst High Intensity Objects (%) [2]: 0% | Population Membrane Permeable-Phenotype (%) [2]: 1% and 0% | Population Mitochondria Different-Phenotype (%) [2]: 1% and 0% | Population Mitotic Cells (%) [2]: 44% and 61% | Population Normal (%) [2]: 100% | Population Pyknosed Nuclei (%) [2]: 7% and 10% | Population Tubulin-Different-Phenotype (%) [2]: 1% and 7% | Total Cell Count [2]: 117 and 128 | Population Apoptotic (%) [3]: 53% and 52% | Population Fragmented Nuclei (%) [3]: 15% and 12% | Population Healthy Nuclei (%) [3]: 60% and 69% | Population Hoechst High Intensity Objects (%) [3]: 0% | Population Membrane Permeable-Phenotype (%) [3]: 3% | Population Mitochondria Different-Phenotype (%) [3]: 1% and 0% | Population Mitotic Cells (%) [3]: 46% and 47% | Population Normal (%) [3]: 100% | Population Pyknosed Nuclei (%) [3]: 24% and 17% | Population Tubulin-Different-Phenotype (%) [3]: 10% and 7% | Total Cell Count [3]: 179 and 224 | Population Apoptotic (%) [4]: 53% and 57% | Population Fragmented Nuclei (%) [4]: 15% and 16% | Population Healthy Nuclei (%) [4]: 73% and 70% | Population Hoechst High Intensity Objects (%) [4]: 0% | Population Membrane Permeable-Phenotype (%) [4]: 4% and 5% | Population Mitochondria Different-Phenotype (%) [4]: 0% and 2% | Population Mitotic Cells (%) [4]: 46% and 42% | Population Normal (%) [4]: 100% | Population Pyknosed Nuclei (%) [4]: 10% and 13% | Population Tubulin-Different-Phenotype (%) [4]: 4% and 8% | Total Cell Count [4]: 123 and 141 | Population Apoptotic (%) [5]: 63% and 45% | Population Fragmented Nuclei (%) [5]: 16% and 12% | Population Healthy Nuclei (%) [5]: 65% and 72% | Population Hoechst High Intensity Objects (%) [5]: 0% | Population Membrane Permeable-Phenotype (%) [5]: 1% and 5% | Population Mitochondria Different-Phenotype (%) [5]: 0% | Population Mitotic Cells (%) [5]: 36% and 54% | Population Normal (%) [5]: 100% | Population Pyknosed Nuclei (%) [5]: 18% and 15% | Population Tubulin-Different-Phenotype (%) [5]: 9% and 3% | Total Cell Count [5]: 162 and 218 | Population Apoptotic (%) [6]: 57% and 66% | Population Fragmented Nuclei (%) [6]: 13% and 18% | Population Healthy Nuclei (%) [6]: 75% and 59% | Population Hoechst High Intensity Objects (%) [6]: 0% | Population Membrane Permeable-Phenotype (%) [6]: 4% and 6% | Population Mitochondria Different-Phenotype (%) [6]: 0% and 1% | Population Mitotic Cells (%) [6]: 42% and 33% | Population Normal (%) [6]: 100% | Population Pyknosed Nuclei (%) [6]: 10% and 21% | Population Tubulin-Different-Phenotype (%) [6]: 3% and 6% | Total Cell Count [6]: 128 and 138

Reference: ChEMBL document CHEMBL5303300, “EUbOPEN Chemogenomics Library - Multiplex” (2023)
